Reference: ChEMBL document CHEMBL1145831 (J Med Chem, 2003)
Values belong to the compound of their own block, whether it stands above or below them.

Key:
[1] = tested on: CCRF-CEM; test: In vitro growth inhibitory activity in the human CCRF-CEM leukemia cell line.; format: functional, cell-based
Procedure, shortened: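 CCRF-CEM human leukemia cells in log phase, 4.8 × 10⁴ cells per 2 mL well. Medium was RPMI-1640 with 10% dialyzed FBS and 25 mM HEPES. Compounds were serially diluted 1:3 in DMSO and added to duplicate wells, with DMSO-only controls, at 0.5% final DMSO. Cells were exposed 72 h at 37 °C in humidified 5% CO₂, then counted. IC50 in nM.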

[2] = tested on: Mus musculus; test: In vivo antitumor activity against murine pancreatic adenocarcinoma and measured as number of deaths on a schedule of 10-14 days and at a total dose of 41 mg/kg; format: ADME, organism-based; design: dose 41 mg/kg
Procedure, shortened: (§1)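 Mice bearing drug-sensitive murine pancreatic adenocarcinoma Panc-03 were dosed on the listed days at the listed total doses. Dosing solutions were made in water from stock solutions and injected within 20 min. Chlorohydrin solutions were acidified with 0.05% citric acid. Tolerance was recorded as body weight loss and number of deaths.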

[3] = tested on: Mus musculus; test: Log cell kill of tumor bearing mice on a schedule of 10-14 days and at a total dose of 41 mg/kg; format: functional, organism-based; design: dose 41 mg/kg
Procedure, shortened: (§2)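 Panc-03 murine pancreatic adenocarcinoma in mice. Aqueous dosing solutions were prepared from stocks and injected within 20 min; chlorohydrins were acidified with 0.05% citric acid. Log cell kill was calculated from tumor growth delay, the difference in days between treated and control animals to reach 1000 mg tumor weight.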

[4] = tested on: Mus musculus; test: In vivo antitumor activity against murine pancreatic adenocarcinoma and measured as % weight loss on a schedule of 10-14 days and at a total dose of 41 mg/kg; format: functional
Procedure, shortened: (§3)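 Body weight loss was tracked in mice implanted with the Panc-03 murine pancreatic adenocarcinoma. Injections were given within 20 min of aqueous preparation from stock solutions, with chlorohydrins acidified using 0.05% citric acid.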

[5] = tested on: Mus musculus; test: Ratio of the median tumor weight in the treatment group over the median tumor weight in the control group on a schedule of 10-14 days and at a total dose of 41 mg/kg; format: functional
Procedure, shortened: (§4)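 Mice bearing the drug-sensitive murine pancreatic adenocarcinoma Panc-03. Dosing solutions were made in water from stock solutions and injected within 20 min of preparation; chlorohydrins were acidified with 0.05% citric acid. T/C (%) = median tumor weight of the treated group ÷ median tumor weight of controls × 100, calculated when control median tumor weight reached 1 g.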

[6] = tested on: Mus musculus; test: Ratio of the median tumor weight in the treatment group over the median tumor weight in the control group on a schedule of 3,8days and at a total dose of 16 mg/kg; format: functional; procedure, shortened: as §4
[7] = tested on: Mus musculus; test: In vivo antitumor activity against murine pancreatic adenocarcinoma and measured as number of deaths on a schedule of 3,8days and at a total dose of 16 mg/kg; format: ADME, organism-based; design: dose 16 mg/kg; conditions: 192 h; procedure, shortened: as §1
[8] = tested on: Mus musculus; test: In vivo antitumor activity against murine pancreatic adenocarcinoma and measured as % weight loss on a schedule of 3,8days and at a total dose of 16 mg/kg; format: functional; procedure, shortened: as §3
[9] = tested on: Mus musculus; test: Log cell kill of tumor bearing mice on a schedule of 3,8days and at a total dose of 16 mg/kg; format: functional, organism-based; design: dose 16 mg/kg; procedure, shortened: as §2
[10] = tested on: Mus musculus; test: In vivo antitumor activity against murine pancreatic adenocarcinoma and measured as number of deaths on a schedule of 3,4,6,10 days and at a total dose of 3.5 mg/kg; format: ADME, organism-based; design: dose 3.5 mg/kg; conditions: 240 h; procedure, shortened: as §1
[11] = tested on: Mus musculus; test: In vivo antitumor activity against murine pancreatic adenocarcinoma and measured as % weight loss on a schedule of 3,4,6 days and at a total dose of 6 mg/kg; format: functional; procedure, shortened: as §1
[12] = tested on: Mus musculus; test: In vivo antitumor activity against murine pancreatic adenocarcinoma and measured as number of deaths on a schedule of 3,4,6 days and at a total dose of 6 mg/kg; format: ADME, organism-based; design: dose 6 mg/kg; conditions: 144 h; procedure, shortened: as §1
[13] = tested on: Mus musculus; test: In vivo antitumor activity against murine pancreatic adenocarcinoma and measured as number of deaths on a schedule of 3,4,6 days and at a total dose of 12 mg/kg; format: ADME, organism-based; design: dose 12 mg/kg; conditions: 144 h; procedure, shortened: as §1
[14] = tested on: Mus musculus; test: Ratio of the median tumor weight in the treatment group over the median tumor weight in the control group on a schedule of 3,4,6,10 days and at a total dose of 3.5 mg/kg; format: functional
Procedure, shortened: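 Panc-03 murine pancreatic adenocarcinoma in mice, with injectable solutions prepared in water from stock and given within 20 min; chlorohydrins were acidified with 0.05% citric acid. %T/C is median tumor weight of the treated group over that of the control group × 100, calculated when control median tumor weight reaches 1 g. T/C ≤ 42% is taken as significant activity.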

[15] = tested on: Mus musculus; test: In vivo antitumor activity against murine pancreatic adenocarcinoma and measured as % weight loss on a schedule of 3,4,6,10 days and at a total dose of 3.5 mg/kg; format: functional; procedure, shortened: as §1
[16] = tested on: Mus musculus; test: In vivo antitumor activity against murine pancreatic adenocarcinoma and measured as % weight loss on a schedule of 3,4,6 days and at a total dose of 12 mg/kg; format: functional; procedure, shortened: as §1

SMILES: COc1ccc(C[C@H]2NC(=O)/C=C/C[C@@H]([C@H](C)/C=C/c3cccc(C)c3)OC(=O)[C@H](CC(C)C)OC(=O)C(C)(C)CNC2=O)cc1Cl
IC50 [1]: 25 nM

SMILES: COc1ccc([C@H]2O[C@@H]2[C@@H](C)[C@@H]2C/C=C/C(=O)N[C@H](Cc3ccc(OC)c(Cl)c3)C(=O)NCC(C)(C)C(=O)O[C@@H](CC(C)C)C(=O)O2)cc1
IC50 [1]: 0.28 nM

SMILES: COc1ccc(C[C@H]2NC(=O)/C=C/C[C@@H]([C@H](C)[C@H]3O[C@@H]3c3ccc(CN4CCN(C(=O)OC(C)(C)C)CC4)cc3)OC(=O)[C@H](CC(C)C)OC(=O)C(C)(C)CNC2=O)cc1Cl
IC50 [1]: 0.001 nM

SMILES: COc1ccc(C[C@H]2NC(=O)/C=C/C[C@@H]([C@H](C)[C@@H](O)[C@@H](Cl)c3ccc(OC(=O)C(C)(C)CN)cc3)OC(=O)[C@H](CC(C)C)OC(=O)C(C)(C)CNC2=O)cc1Cl
IC50 [1]: 0.79 nM

SMILES: CC(=O)O[C@H]1C(=O)[C@@]2(C)[C@H]([C@H](OC(=O)c3ccccc3)[C@]3(O)C[C@H](OC(=O)[C@H](O)[C@@H](NC(=O)c4ccccc4)c4ccccc4)C(C)=C1C3(C)C)[C@]1(OC(C)=O)CO[C@@H]1C[C@@H]2O [PACLITAXEL]
Death [2]: 0 | Log kill [3]: 4.2 | Weight loss [4]: -5% | T/C [5]: 0%

SMILES: CCN(CC)Cc1ccc([C@H](Cl)[C@H](O)[C@@H](C)[C@@H]2C/C=C/C(=O)N[C@H](Cc3ccc(OC)c(Cl)c3)C(=O)NCC(C)(C)C(=O)O[C@@H](CC(C)C)C(=O)O2)cc1
IC50 [1]: 0.005 nM

SMILES: COc1ccc(C[C@H]2NC(=O)/C=C/C[C@@H]([C@H](C)/C=C/c3ccc(C)c(C)c3)OC(=O)[C@H](CC(C)C)OC(=O)C(C)(C)CNC2=O)cc1Cl
IC50 [1]: 70 nM

SMILES: COc1ccc(C[C@H]2NC(=O)/C=C/C[C@@H]([C@H](C)/C=C/c3ccc(O)cc3)OC(=O)[C@H](CC(C)C)OC(=O)C(C)(C)CNC2=O)cc1Cl
IC50 [1]: 4 nM

SMILES: COc1ccc(C[C@H]2NC(=O)/C=C/C[C@@H]([C@H](C)[C@@H]3O[C@H]3c3ccc(CO)cc3)OC(=O)[C@H](CC(C)C)OC(=O)C(C)(C)CNC2=O)cc1Cl
IC50 [1]: 0.29 nM

SMILES: COc1ccc(C[C@H]2NC(=O)/C=C/C[C@@H]([C@H](C)[C@H]3O[C@@H]3c3ccc(COC(=O)CNC(=O)OC(C)(C)C)cc3)OC(=O)[C@H](CC(C)C)OC(=O)C(C)(C)CNC2=O)cc1Cl
IC50 [1]: 0.0055 nM

SMILES: COc1ccc(C[C@H]2NC(=O)/C=C/C[C@@H]([C@H](C)[C@H]3O[C@@H]3c3cccc(C)c3)OC(=O)[C@H](CC(C)C)OC(=O)C(C)(C)CNC2=O)cc1Cl
IC50 [1]: 0.15 nM

IC50 [1]: 0.79 nM
SMILES: COc1ccc(C[C@H]2NC(=O)/C=C/C[C@@H]([C@H](C)[C@H]3O[C@@H]3c3ccc(CC(=O)O)cc3)OC(=O)[C@H](CC(C)C)OC(=O)C(C)(C)CNC2=O)cc1Cl

SMILES: CCN(CC)Cc1ccc([C@H]2O[C@@H]2[C@@H](C)[C@@H]2C/C=C/C(=O)N[C@H](Cc3ccc(OC)c(Cl)c3)C(=O)NCC(C)(C)C(=O)O[C@@H](CC(C)C)C(=O)O2)cc1
IC50 [1]: 0.003 nM

IC50 [1]: 440 nM
SMILES: COc1ccc(C[C@H]2NC(=O)/C=C/C[C@@H]([C@H](C)/C=C/c3cc(C)ccc3C)OC(=O)[C@H](CC(C)C)OC(=O)C(C)(C)CNC2=O)cc1Cl

IC50 [1]: 100 nM
SMILES: COc1ccc(C[C@H]2NC(=O)/C=C/C[C@@H]([C@H](C)[C@@H]3O[C@H]3c3cc(C)ccc3C)OC(=O)[C@H](CC(C)C)OC(=O)C(C)(C)CNC2=O)cc1Cl

IC50 [1]: 0.092 nM
SMILES: COc1ccc(C[C@H]2NC(=O)/C=C/C[C@@H]([C@H](C)[C@@H](O)[C@@H](Cl)c3ccc(CNCCN)cc3)OC(=O)[C@H](CC(C)C)OC(=O)C(C)(C)CNC2=O)cc1Cl

SMILES: COc1cccc2c1C(=O)c1c(O)c3c(c(O)c1C2=O)C[C@@](O)(C(=O)CO)C[C@@H]3O[C@H]1C[C@H](N)[C@H](O)[C@H](C)O1 [DOXORUBICIN]
T/C [6]: 16% | Death [7]: 0 | Weight loss [8]: -12% | Log kill [9]: 1.5

SMILES: COc1ccc(C[C@H]2NC(=O)/C=C/C[C@@H]([C@H](C)[C@H]3O[C@@H]3c3ccc(C)c(C)c3)OC(=O)[C@H](CC(C)C)OC(=O)C(C)(C)CNC2=O)cc1Cl
IC50 [1]: 0.05 nM

SMILES: COc1ccc(C[C@H]2NC(=O)/C=C/C[C@@H]([C@H](C)[C@@H](O)[C@@H](Cl)c3ccc(CNC(=O)CN(C)C(=O)OC(C)(C)C)cc3)OC(=O)[C@H](CC(C)C)OC(=O)C(C)(C)CNC2=O)cc1Cl
IC50 [1]: 0.02 nM

IC50 [1]: 2 nM
SMILES: COc1ccc(C[C@H]2NC(=O)/C=C/C[C@@H]([C@H](C)[C@H]3O[C@@H]3c3cc(C)ccc3C)OC(=O)[C@H](CC(C)C)OC(=O)C(C)(C)CNC2=O)cc1Cl

SMILES: COc1ccc(/C=C/[C@@H](C)[C@@H]2C/C=C/C(=O)N[C@H](Cc3ccc(OC)c(Cl)c3)C(=O)NCC(C)(C)C(=O)O[C@@H](CC(C)C)C(=O)O2)cc1
IC50 [1]: 12 nM

IC50 [1]: 0.04 nM
SMILES: CNCC(=O)NCc1ccc([C@H](Cl)[C@H](O)[C@@H](C)[C@@H]2C/C=C/C(=O)N[C@H](Cc3ccc(OC)c(Cl)c3)C(=O)NCC(C)(C)C(=O)O[C@@H](CC(C)C)C(=O)O2)cc1

SMILES: COC(=O)c1ccc([C@H](Cl)[C@H](O)[C@@H](C)[C@@H]2C/C=C/C(=O)N[C@H](Cc3ccc(OC)c(Cl)c3)C(=O)NCC(C)(C)C(=O)O[C@@H](CC(C)C)C(=O)O2)cc1
IC50 [1]: 0.037 nM

SMILES: COc1ccc(C[C@H]2NC(=O)/C=C/C[C@@H]([C@H](C)[C@H]3O[C@@H]3c3ccc(CO)cc3)OC(=O)[C@H](CC(C)C)OC(=O)C(C)(C)CNC2=O)cc1Cl
IC50 [1]: 0.004 nM | Death [10]: 0 | Weight loss [11]: -19.5% | Death [12]: 1 | Death [13]: 4 | T/C [14]: 14% | Weight loss [15]: 10.5% | Weight loss [16]: -18.4%

SMILES: COc1ccc(C[C@H]2NC(=O)/C=C/C[C@@H]([C@H](C)/C=C/c3csc(C)n3)OC(=O)[C@H](CC(C)C)OC(=O)C(C)(C)CNC2=O)cc1Cl
IC50 [1]: 460 nM

IC50 [1]: 0.004 nM
SMILES: COc1ccc(C[C@H]2NC(=O)/C=C/C[C@@H]([C@H](C)[C@@H](O)[C@@H](Cl)c3ccc(COC(=O)C(C)(C)CN)cc3)OC(=O)[C@H](CC(C)C)OC(=O)C(C)(C)CNC2=O)cc1Cl

SMILES: COc1ccc(C[C@H]2NC(=O)/C=C/C[C@@H]([C@H](C)/C=C/c3ccc(CO)cc3)OC(=O)[C@H](CC(C)C)OC(=O)C(C)(C)CNC2=O)cc1Cl
IC50 [1]: 0.79 nM

SMILES: COc1ccc(C[C@H]2NC(=O)/C=C/C[C@@H]([C@H](C)[C@@H](O)[C@@H](Cl)c3ccc(C)c(C)c3)OC(=O)[C@H](CC(C)C)OC(=O)C(C)(C)CNC2=O)cc1Cl
IC50 [1]: 0.6 nM
